Measurements from ChEMBL document CHEMBL1129428 (J Med Chem, 1996).

Columns and labels:
[1] = tested on: Rattus norvegicus; experiment: Compound was tested for anticonvulsant activity after Oral Administration into Rats by using MES screen test after 2h,dose 12.5 mg/kg; No activity was demonstarted; format: functional, organism-based; design: dose 12.5 mg/kg
Outline: (§1)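 Rats received the compound orally. […] Rats were tested in the MES screen at 0.25, 0.5, 1, 2 and 4 h. Each value is the number of rats protected out of 4. The test followed NINDS procedures.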

[2] = tested on: Rattus norvegicus; experiment: Compound was tested for anticonvulsant activity after Oral Administration into Rats by using MES screen test after 0.5h,dose 12.5 mg/kg; No activity was demonstarted; format: functional, organism-based; design: dose 12.5 mg/kg; outline: as §1
[3] = tested on: Rattus norvegicus; experiment: Compound was tested for anticonvulsant activity after Oral Administration into Rats by using MES screen test after 4h,dose 12.5 mg/kg; number of rats out of four which were protected; format: functional; outline: as §1
[4] = tested on: Rattus norvegicus; experiment: Compound was tested for anticonvulsant activity after Oral Administration into Rats by using MES screen test after 0.25h,dose 12.5 mg/kg; No activity was demonstarted; format: functional, organism-based; design: dose 12.5 mg/kg; outline: as §1
[5] = tested on: Mus musculus; experiment: Anticonvulsant activity after intraperitoneal injection into mice measured in a maximal electroshock scree (MES) screen; format: functional
[6] = tested on: Rattus norvegicus; experiment: Compound was tested for anticonvulsant activity after Oral Administration into Rats by using MES screen test after 1h,dose 12.5 mg/kg; No activity was demonstarted; format: functional, organism-based; design: dose 12.5 mg/kg; outline: as §1
[7] = Compound was tested for toxicity after intraperitoneal injection into mice by using neurotoxicity screen test after 2 hr; format: organism-based; conditions: mouse, in vivo, ip
Outline: (§2)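 Quantitative intraperitoneal mouse testing in the MES, scPTZ or rotorod neurotoxicity screens at the peak time given for each compound (0.25–2 h). ED50 or TD50 reported in mg/kg with 95% CI and slope (SE).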

[8] = tested on: Rattus norvegicus; experiment: Compound was tested for anticonvulsant activity after Oral Administration into Rats by using MES screen test after 0.25h,dose 30 mg/kg; No activity was demonstarted; format: functional, organism-based; design: dose 30 mg/kg; outline: as §1
[9] = tested on: Rattus norvegicus; experiment: Compound was tested for anticonvulsant activity after Oral Administration into Rats by using MES screen test after 0.5h,dose 30 mg/kg; number of rats out of four which were protected; format: functional; outline: as §1
[10] = tested on: Mus musculus; experiment: Compound was tested for toxicity after intraperitoneal injection into mice by using toxicity screen test after 4 hr; format: organism-based; conditions: in vivo, ip
Outline: (§3)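 Mice injected intraperitoneally at 30, 100 and 300 mg/kg and examined 0.5 and 4 h afterwards. Each entry is the minimum dose giving activity (MES protection, scPTZ protection, or rotorod failure for neurotoxicity) in half or more of the mice. Activity is called absent if nothing occurs at 300 mg/kg.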

[11] = tested on: Mus musculus; experiment: Anticonvulsant activity after intraperitoneal injection into mice by using scPTZ screen after 0.5 hr; format: functional
[12] = tested on: Rattus norvegicus; experiment: Compound was tested for anticonvulsant activity after Oral Administration into Rats by using MES screen test after 1h,dose 30 mg/kg; number of rats out of four which were protected; format: functional; outline: as §1
[13] = tested on: Rattus norvegicus; experiment: Compound was tested for anticonvulsant activity after Oral Administration into rat by using MES screen test after 2 hr; format: functional
Outline: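 Rats dosed orally, typically at 50 mg/kg first, then mostly 12.5 mg/kg (some compounds at 30 mg/kg), and tested by maximal electroshock. Four rats per compound, scored at 0.25, 0.5, 1, 2 and 4 h as the number of rats protected out of 4.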

[14] = tested on: Mus musculus; experiment: Anticonvulsant activity after intraperitoneal injection into mice by using MES screen test after 0.5 hr; format: functional
[15] = tested on: Mus musculus; experiment: Toxicity after intraperitoneal injection into mice by using toxicity screen test after 0.5 hr; format: organism-based; conditions: in vivo, ip; outline: as §3
[16] = tested on: Rattus norvegicus; experiment: Compound was tested for anticonvulsant activity after Oral Administration into Rats by using MES screen test after 4h,dose 30 mg/kg; number of rats out of four which were protected; format: functional; outline: as §1
[17] = tested on: Rattus norvegicus; experiment: Compound was tested for anticonvulsant activity after Oral Administration into Rats by using MES screen test after 2h,dose 30 mg/kg; number of rats out of four which were protected; format: functional; outline: as §1
[18] = Compound was tested for toxicity after oral administration in rat by using neurotoxicity screen test after 0.25-24 hr; format: organism-based; conditions: in vivo
Outline: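 Rat neurotoxicity after oral dosing, observed at 0.25, 0.5, 1, 2, 4, 6, 8 and 24 h (8 h omitted for one compound).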

[19] = tested on: Mus musculus; experiment: Anticonvulsant activity after intraperitoneal injection into mice by using scPTZ screen test after 4 hr; format: functional
[20] = tested on: Rattus norvegicus; experiment: Compound was tested for anticonvulsant activity after Oral Administration into Rats by using MES screen test after 0.25h,dose 30 mg/kg; number of rats out of four which were protected; format: functional; outline: as §1
[21] = tested on: Rattus norvegicus; experiment: Compound was tested for anticonvulsant activity after Oral Administration into Rats by using MES screen test after 2h,dose 12.5 mg/kg; number of rats out of four which were protected; format: functional; outline: as §1
[22] = tested on: Rattus norvegicus; experiment: Compound was tested for anticonvulsant activity after Oral Administration into Rats by using MES screen test after 1h,dose 12.5 mg/kg; number of rats out of four which were protected; format: functional; outline: as §1
[23] = tested on: Rattus norvegicus; experiment: Compound was tested for anticonvulsant activity after Oral Administration into Rats by using MES screen test after 0.25h,dose 12.5 mg/kg; number of rats out of four which were protected; format: functional; outline: as §1
[24] = Protection index = TD50/ED50; format: ADME; conditions: read-out: PI
[25] = tested on: Rattus norvegicus; experiment: Anticonvulsant activity after oral administration into rats; format: functional; design: concentration or dose not given beside the values
[26] = Protection index = TD50/ED50 (MES); conditions: mouse, in vivo; read-out: PI
[27] = tested on: Mus musculus; experiment: Compound was tested for anticonvulsant activity after intraperitoneal injection into mice by using scPTZ screen test after 1 hr; format: functional; conditions: ip; outline: as §2
[28] = Compound was tested for toxicity after intraperitoneal injection into mice by using neurotoxicity screen test after 1 hr; format: organism-based; conditions: mouse, in vivo, ip; outline: as §2
[29] = tested on: Mus musculus; experiment: Compound was tested for anticonvulsant activity after intraperitoneal injection into mice by using MES screen test after 1 hr; format: functional; conditions: ip; outline: as §2

| Compound | Activity [1] | Activity [2] | Activity [3] | Activity [4] | Dose [5] [mg/kg] | Activity [6] | Activity [9] | Dose [10] [mg/kg] | Dose [11] [mg/kg] | Activity [12] | Dose [14] [mg/kg] | Dose [15] [mg/kg] | Activity [16] | Activity [17] | Dose [19] [mg/kg] | Activity [21] | further results |
| --- | --- | --- | --- | --- | --- | --- | --- | --- | --- | --- | --- | --- | --- | --- | --- | --- | --- |
| NC(=O)N/N=C\c1ccc(Oc2ccncc2)cc1 | No activity | No activity | 2 | No activity | 300 | No activity |  |  |  |  |  |  |  |  |  |  |  |
| NC(=O)N/N=C\c1ccc(OC(=O)c2ccccc2)cc1 | No activity | No activity |  | No activity | 300 | No activity |  |  |  |  |  |  |  |  |  |  |  |
| CC/C(=N/NC(N)=O)c1ccc(Oc2ccc(Cl)cc2)cc1 |  |  |  |  |  |  | 1 | 100 | 300 | 4 | 30 | 300 | 4 | 4 |  |  | TD50 at 2 h [7]: < 100 mg/kg; Activity [8]: No activity; ED50 [13]: 2.89 mg/kg; TD50 [18]: > 500 mg/kg |
| Cc1cccc(C)c1Oc1ccc(/C=N/NC(N)=O)cc1 |  |  |  |  | 100 |  | 4 | 300 | 30 | 4 | 30 | 300 | 4 | 4 | 100 |  | Activity [20]: 1 |
| C/C(=N/NC(N)=O)c1ccc(Sc2ccc(C)cc2)cc1 |  | No activity | 4 | No activity | 100 | No activity |  |  | 100 |  | 100 |  |  |  |  | 3 |  |
| NC(=O)N/N=C\c1ccc(Oc2ccc(-c3ccccc3)cc2)cc1 |  | No activity | 1 | No activity | 300 | No activity |  | 300 |  |  |  |  |  |  | 300 | 3 |  |
| NC(=O)N/N=C\c1ccc(OC(=O)c2ccc(Cl)cc2)cc1 | No activity | No activity | 2 |  | 300 |  |  |  |  |  |  |  |  |  |  |  | Activity [22]: 1; Activity [23]: 1 |
| C/C(=N/NC(N)=O)c1ccc(Oc2ccc(C)cc2)cc1 |  |  | 4 | No activity | 100 |  |  |  | 30 |  | 30 |  |  |  |  | 4 | selectivity ratio [24]: 3.09; Activity [22]: 2; Activity [25]: 1; selectivity ratio [26]: 10.3; ED50 [27]: 18.7 mg/kg; TD50 at 1 h [28]: 57.9 mg/kg; ED50 [29]: 5.62 mg/kg |
| C/C(=N/NC(N)=O)c1ccc(Sc2ccc(F)cc2)cc1 |  |  |  |  | 30 |  | 4 | 300 |  | 4 | 100 | 300 | 4 | 4 | 300 |  | ED50 [13]: 9.11 mg/kg; Activity [20]: 3 |
